Reference: EPA's CvTdb concentration-time database

Legend:
Rat [1] = test: concentration in plasma after dosing; conditions: dosed: Wyeth-14643, 2.0 mg/kg, iv, Male, Sprague-Dawley
Rat [2] = test: concentration in plasma after dosing; conditions: 2 h; dosed: Wyeth-14643; 1.0 mg/kg; oral; Male; Sprague-Dawley
Rat [3] = test: concentration in plasma after dosing; conditions: 5 h; dosed: Wyeth-14643; 1.0 mg/kg; oral; Male; Sprague-Dawley
Rat [4] = test: concentration in plasma after dosing; conditions: 1 h; dosed: Wyeth-14643; 5.0 mg/kg; oral; Male; Sprague-Dawley
Rat [5] = test: concentration in plasma after dosing; conditions: 0.25 h; dosed: Wyeth-14643; 2.0 mg/kg; iv; Male; Sprague-Dawley
Rat [6] = test: concentration in liver after dosing; conditions: 1 h; dosed: Bis 2-Chloroethoxy Methane; 20 mg/kg; iv; Female; F344
Rat [7] = test: concentration in plasma after dosing; conditions: 1 h; dosed: Bis 2-Chloroethoxy Methane; 20 mg/kg; iv; Female; F344
Rat [8] = test: concentration in plasma after dosing; conditions: 20 min; dosed: Bis 2-Chloroethoxy Methane; 20 mg/kg; iv; Male; F344
Rat [9] = test: concentration in plasma after dosing; conditions: 3 h; dosed: Bis 2-Chloroethoxy Methane; 20 mg/kg; iv; Male; F344
Rat [10] = test: concentration in plasma after dosing; conditions: 5 h; dosed: Bis 2-Chloroethoxy Methane; 20 mg/kg; iv; Male; F344
Rat [11] = test: concentration in plasma after dosing; conditions: 2 h; dosed: Bis 2-Chloroethoxy Methane; 20 mg/kg; iv; Female; F344
Rat [12] = test: concentration in plasma after dosing; conditions: dosed: Bis 2-Chloroethoxy Methane, 40 mg/kg, iv, Male, Harlan Sprague Dawley
Rat [13] = test: concentration in liver after dosing; conditions: 3 h; dosed: Fluorotelomer alcohol 8+2; 80 mg/kg; oral; Female; Harlan Sprague Dawley
Rat [14] = test: concentration in kidney after dosing; conditions: 1 h; dosed: Fluorotelomer alcohol 8+2; 24 mg/kg; oral; Male; Harlan Sprague Dawley
Rat [15] = test: concentration in plasma after dosing; conditions: dosed: Fluorotelomer alcohol 8+2, 40 mg/kg, iv, Female, Harlan Sprague-Dawley
Rat [16] = test: concentration in liver after dosing; conditions: 864 h; dosed: Perfluorodecanoic acid; 10 mg/kg; oral; Female; Harlan Sprague Dawley
Rat [17] = test: concentration in liver after dosing; conditions: 24 h; dosed: Perfluorodecanoic acid; 10 mg/kg; oral; Female; Harlan Sprague Dawley
Rat [18] = test: concentration in liver after dosing; conditions: 1 h; dosed: Perfluorodecanoic acid; 10 mg/kg; oral; Male; Harlan Sprague Dawley
Rat [19] = test: concentration in plasma after dosing; conditions: dosed: Perfluorodecanoic acid, 2 mg/kg, iv, Male, F344
Rat [20] = test: concentration in plasma after dosing; conditions: dosed: Perfluorodecanoic acid, 2 mg/kg, iv, Male, F344; remark: listed apart in the source
Rat [21] = test: concentration in plasma after dosing; conditions: 9 h; dosed: Primidone; 30 mg/kg; oral; Female; F344
Rat [22] = test: concentration in plasma after dosing; conditions: 0.5 h; dosed: Primidone; 80 mg/kg; oral; Female; Harlan Sprague-Dawley
Rat [23] = test: concentration in plasma after dosing; conditions: 22 h; dosed: Primidone; 130 mg/kg; oral; Female; F344
Rat [24] = test: concentration in liver after dosing; conditions: 2 h; dosed: Thiodiglycolic Acid; 20 mg/kg; iv; Female; Harlan Sprague Dawley
Rat [25] = test: concentration in heart after dosing; conditions: 1 h; dosed: Thiodiglycolic Acid; 20 mg/kg; iv; Female; Harlan Sprague Dawley
Rat [26] = test: concentration in heart after dosing; conditions: 3 h; dosed: Thiodiglycolic Acid; 20 mg/kg; iv; Female; Harlan Sprague Dawley
Rat [27] = test: concentration in liver after dosing; conditions: 6.667 h; dosed: Thiodiglycolic Acid; 20 mg/kg; iv; Female; Harlan Sprague Dawley
Rat [28] = test: concentration in heart after dosing; conditions: 5.333 h; dosed: Thiodiglycolic Acid; 20 mg/kg; iv; Female; Harlan Sprague Dawley
Rat [29] = test: concentration in plasma after dosing; conditions: 10 min; dosed: Thiodiglycolic Acid; 20 mg/kg; iv; Male; F344
Rat [30] = test: concentration in thymus after dosing; conditions: 4 h; dosed: Thiodiglycolic Acid; 20 mg/kg; iv; Male; Harlan Sprague Dawley
Rat [31] = test: concentration in thymus after dosing; conditions: 10 min; dosed: Thiodiglycolic Acid; 20 mg/kg; iv; Female; Harlan Sprague Dawley
Rat [32] = test: concentration in plasma after dosing; conditions: 40 min; dosed: dichloroacetic acid; 100 mg/kg; oral; Male; F344
human [33] = conditions: dosed: tetrachloroethylene, 144 ppm, inhalation, duration: 4 hr, male
Procedure, shortened: (§1)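 Data points giving concentration or amount against time came from published in vivo toxicokinetic studies and from two structured collections. PubMed searching, classifier screening and manual review located the studies. Most points were digitised from plot screenshots using WebPlotDigitizer, the rest were copied from tables, and all keep their reported units.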

human [34] = test: concentration in blood after dosing; conditions: dosed: trichloroethylene, 100 ppm, inhalation, duration: 6 hr, person
Procedure, shortened: as §1

Cc1cccc(Nc2cc(Cl)nc(SCC(=O)O)n2)c1C
Rat [1]
Conditions	concentration in plasma [ng/mL]
0.5 h	5100
3 h	342

Conditions	concentration in plasma [ng/mL]
Rat [2]	266
Rat [3]	118
Rat [4]	4730
Rat [5]	17400

ClCCOCOCCCl [Bis 2-Chloroethoxy Methane]
Conditions	concentration in liver [ng/g]	concentration in plasma [ng/mL]
Rat [6]	610	–
Rat [7]	–	1240
Rat [8]	–	3180
Rat [9]	–	123
Rat [10]	–	36.5
Rat [11]	–	150

Rat [12]
Conditions	concentration in plasma [ng/mL]
8 h	22
40 min	8120

OCCC(F)(F)C(F)(F)C(F)(F)C(F)(F)C(F)(F)C(F)(F)C(F)(F)C(F)(F)F [Fluorotelomer alcohol 8+2]
Conditions	concentration in kidney [ng/g]	concentration in liver [ng/g]
Rat [13]	–	13000
Rat [14]	1140	–

Rat [15]
Conditions	concentration in plasma [ng/mL]
1 h	2530
24 h	24.5

O=C(O)C(F)(F)C(F)(F)C(F)(F)C(F)(F)C(F)(F)C(F)(F)C(F)(F)C(F)(F)C(F)(F)F [Perfluorodecanoic acid]
Conditions	concentration in liver [ng/g]
Rat [16]	59300
Rat [17]	138000
Rat [18]	50300

concentration in plasma [ng/mL]
Conditions	1 h	6 h	528 h	864 h	3360 h
Rat [19]	–	5760	–	777	–
Rat [20]	6390	–	2520	–	267

CCC1(c2ccccc2)C(=O)NC(=O)NC1=O [Phenobarbital]
Conditions	concentration in plasma [ng/mL]
Rat [21]	990
Rat [22]	1480
Rat [23]	2490

O=C(O)CSCC(=O)O [Thiodiglycolic Acid]
Conditions	concentration in heart [ng/g]	concentration in liver [ng/g]	concentration in plasma [ng/mL]	concentration in thymus [ng/g]
Rat [24]	–	25500	–	–
Rat [25]	2560	–	–	–
Rat [26]	558	–	–	–
Rat [27]	–	1600	–	–
Rat [28]	272	–	–	–
Rat [29]	–	–	34600	–
Rat [30]	–	–	–	904
Rat [31]	–	–	–	7780

O=C(O)C(Cl)Cl [dichloroacetic acid]
Conditions	concentration in plasma [ng/mL]
Rat [32]	13800

O=C(O)C(Cl)(Cl)Cl [trichloroacetic acid]
Conditions	amount in urine after dosing [mg]	concentration in blood [ng/mL]
human [33], 22 h	6.91	–
human [33], 46 h	2.33	–
human [33], 70 h	2.17	–
human [34], 0 h	–	11900
human [34], 18 h	–	32600
human [34], 24 h	–	50300
human [34], 42 h	–	32200
human [34], 48 h	–	51100
human [34], 66 h	–	51000
human [34], 72 h	–	55100
human [34], 90 h	–	49000
human [34], 96 h	–	64900
human [34], 160 h	–	28900
